Results published in ChEMBL document CHEMBL4715780, “Biological evaluation of tetracationic compounds based on two 1,4-diazabicyclo[2.2.2]octane moieties connected by different linkers” (Bioorg Med Chem, 2016).

How the values were obtained:
[1] = Selectivity index, ratio of CC50 for HEK293T cells assessed as reduction in cell viability measured after 24 hrs by MTT assay to MIC for Proteus vulgaris ATCC 6380 assessed as bacterial growth inhibition by CLSI protocol based serial microdilution method; type: toxicity; conditions: human, read-out: Selectivity Index
[2] = tested on: Escherichia coli; assay: Antibacterial activity against Escherichia coli ATCC 25922 assessed as bacterial growth inhibition by CLSI protocol based serial microdilution method; type: functional
[3] = Cytotoxicity against HEK293T cells assessed as reduction in cell viability measured after 24 hrs by MTT assay; type: cell-based, HEK-293T; conditions: human
Summary of the method: (§1)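 HEK293T or MCF-7 cells in IMDM with 10% FBS, seeded at 20,000 per well and grown overnight. Compounds at […] in fresh medium for 24 h at 37 °C, 5% CO₂. MTT then added for 4 h, precipitate dissolved overnight in SDS-HCl, absorbance read at 570 nm. Viability expressed relative to untreated cells, giving CC₅₀. Duplicate wells, at least two independent repeats.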

[4] = Selectivity index, ratio of CC50 for HEK293T cells assessed as reduction in cell viability measured after 24 hrs by MTT assay to MIC for Citrobacter freundii ATCC 8090 assessed as bacterial growth inhibition by CLSI protocol based serial microdilution method; type: toxicity; conditions: human, read-out: Selectivity Index
[5] = tested on: Citrobacter freundii; assay: Antibacterial activity against Citrobacter freundii ATCC 8090 assessed as concentration required to inhibit visible growth by CLSI protocol based serial microdilution method; type: functional
[6] = Selectivity index, ratio of CC50 for MDCK cells to EC50 for Influenza A virus (A/Puerto Rico/8/34 (H1N1)) infected in MDCK cells; type: toxicity, cell-based; conditions: dog, read-out: Ratio CC50/EC50
Summary of the method: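 Ratio of CC₅₀ to EC₅₀, both in MDCK cells, with cytotoxicity run in parallel with the antiviral assay. EC₅₀ is the concentration halving virus production (0.3 log₁₀ EID₅₀ titre drop). It was obtained after 1 h compound pre-incubation, infection, 48 h at 37 °C, and hemagglutination read-out with 1% chicken erythrocytes.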

[7] = Cytotoxicity against MDCK cells assessed as cell death incubated for 48 hrs by MTT assay; type: cell-based, Canis lupus familiaris; conditions: dog
[8] = tested on: Pseudomonas aeruginosa; assay: Antibacterial activity against Pseudomonas aeruginosa ATCC 9027 assessed as bacterial growth inhibition by CLSI protocol based serial microdilution method; type: functional
[9] = Selectivity index, ratio of CC50 for HEK293T cells assessed as reduction in cell viability measured after 24 hrs by MTT assay to MIC for Candida albicans CEMTC 34 assessed as bacterial growth inhibition by CLSI protocol based serial microdilution method; type: toxicity; conditions: human, read-out: Selectivity Index
Summary of the method: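 SI = CC₅₀ (HEK293T) / MIC. HEK293T cells were seeded at 20,000/well overnight, then exposed to 10–250 µg/mL in IMDM with 10% FBS for 24 h. MTT was added for 4 h, solubilised with SDS-HCl, and read at 570 nm; duplicates, ≥2 independent runs. MIC came from two-fold dilutions in Sabouraud dextrose broth at ~5 × 10⁵ CFU/mL, 37 °C with shaking, read at 595 nm, in duplicate.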

[10] = tested on: Enterococcus faecalis; assay: Antibacterial activity against Enterococcus faecalis ATCC 51299 assessed as bacterial growth inhibition by CLSI protocol based serial microdilution method; type: functional
[11] = tested on: Pseudomonas aeruginosa; assay: Antibacterial activity against Pseudomonas aeruginosa ATCC 9027 assessed as concentration required to inhibit visible growth by CLSI protocol based serial microdilution method; type: functional
[12] = Selectivity index, ratio of CC50 for HEK293T cells assessed as reduction in cell viability measured after 24 hrs by MTT assay to MIC for Pseudomonas aeruginosa ATCC 9027 assessed as bacterial growth inhibition by CLSI protocol based serial microdilution method; type: toxicity; conditions: human, read-out: Selectivity Index
[13] = tested on: Citrobacter freundii; assay: Antibacterial activity against Citrobacter freundii ATCC 8090 assessed as bacterial growth inhibition by CLSI protocol based serial microdilution method; type: functional
[14] = tested on: Proteus vulgaris; assay: Antibacterial activity against Proteus vulgaris ATCC 6380 assessed as concentration required to inhibit visible growth by CLSI protocol based serial microdilution method; type: functional
[15] = tested on: Escherichia coli; assay: Antibacterial activity against Escherichia coli ATCC 25922 assessed as concentration required to inhibit visible growth by CLSI protocol based serial microdilution method; type: functional
[16] = tested on: Staphylococcus aureus; assay: Antibacterial activity against […] Staphylococcus aureus ATCC 25923 assessed as bacterial growth inhibition by CLSI protocol based serial microdilution method; type: functional
[17] = Selectivity index, ratio of CC50 for HEK293T cells assessed as reduction in cell viability measured after 24 hrs by MTT assay to MIC for Enterococcus faecalis ATCC 51299 assessed as bacterial growth inhibition by CLSI protocol based serial microdilution method; type: toxicity; conditions: human, read-out: Selectivity Index
[18] = Selectivity index, ratio of CC50 for HEK293T cells assessed as reduction in cell viability measured after 24 hrs by MTT assay to MIC for Escherichia coli ATCC 25922 assessed as bacterial growth inhibition by CLSI protocol based serial microdilution method; type: toxicity; conditions: human, read-out: Selectivity Index
[19] = tested on: Candida albicans; assay: Antifungal activity against Candida albicans CEMTC 34 assessed as concentration required to inhibit visible growth by CLSI protocol based serial microdilution method; type: functional
Summary of the method: (§2)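 Candida albicans grown in Sabouraud dextrose broth with two-fold serial compound dilutions from water stocks; final inoculum about 5 × 10⁵ CFU/mL. Incubated at 37 °C with orbital shaking (580 rpm). MIC is the lowest concentration preventing growth, by absorbance at 595 nm. MFC is the lowest concentration with no visible growth. Duplicates in two separate experiments.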

[20] = tested on: Candida albicans; assay: Antifungal activity against Candida albicans CEMTC 34 assessed as fungal growth inhibition by CLSI protocol based serial microdilution method; type: functional; summary of the method: as §2
[21] = tested on: Enterococcus faecalis; assay: Antibacterial activity against Enterococcus faecalis ATCC 51299 assessed as concentration required to inhibit visible growth by CLSI protocol based serial microdilution method; type: functional
[22] = tested on: Proteus vulgaris; assay: Antibacterial activity against Proteus vulgaris ATCC 6380 assessed as bacterial growth inhibition by CLSI protocol based serial microdilution method; type: functional
[23] = tested on: Salmonella typhimurium; assay: Antibacterial activity against Salmonella enterica ATCC 14028 assessed as concentration required to inhibit visible growth by CLSI protocol based serial microdilution method; type: functional, Salmonella enterica subsp. enterica serovar Typhimurium
[24] = Cytotoxicity against human MCF7 cells assessed as reduction in cell viability measured after 24 hrs by MTT assay; type: cell-based; summary of the method: as §1
[25] = tested on: Salmonella typhimurium; assay: Antibacterial activity against Salmonella enterica ATCC 14028 assessed as bacterial growth inhibition by CLSI protocol based serial microdilution method; type: functional, Salmonella enterica subsp. enterica serovar Typhimurium
[26] = tested on: Staphylococcus aureus; assay: Antibacterial activity against […] Staphylococcus aureus ATCC 25923 assessed as concentration required to inhibit visible growth by CLSI protocol based serial microdilution method; type: functional
[27] = Selectivity index, ratio of CC50 for HEK293T cells assessed as reduction in cell viability measured after 24 hrs by MTT assay to MIC for Salmonella enterica ATCC 14028 assessed as bacterial growth inhibition by CLSI protocol based serial microdilution method; type: toxicity; conditions: human, read-out: Selectivity Index
[28] = tested on: Influenza A virus; assay: Antiviral activity against Influenza A virus (A/Puerto Rico/8/34 (H1N1) infected in MDCK cells assessed as decrease in viral titer preincubated for 1 hr followed by viral infection and cultivated for 48 hrs followed by supernatant transferred to chicken erythrocyte for 1 hr followed by measuring ability to cause positive hemagglutination; type: functional, organism-based; conditions: A/Puerto Rico/8/1934(H1N1)
Summary of the method: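 MDCK monolayers in MEM were pre-incubated with compound for 1 h at 37 °C, then infected with 10-fold virus dilutions (10⁻¹–10⁻⁶) and held 48 h at 37 °C, 5% CO₂. Supernatant was mixed with an equal volume of 1% chicken erythrocytes, 60 min at room temperature. Titre was taken from the highest dilution giving full agglutination (log₁₀ EID₅₀). Triplicate per concentration.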

[29] = Selectivity index, ratio of CC50 for HEK293T cells assessed as reduction in cell viability measured after 24 hrs by MTT assay to MIC for Staphylococcus aureus ATCC 25923 assessed as bacterial growth inhibition by CLSI protocol based serial microdilution method; type: toxicity; conditions: human, read-out: Selectivity Index

Row | Structure (SMILES) | selectivity ratio at 24 h [1] | MIC [2] [µg/mL] | CC50 at 24 h [3] [µg/mL] | selectivity ratio at 24 h [4] | MBC [5] [µg/mL] | selectivity ratio [6] | CC50 at 48 h [7] [µg/mL] | MIC [8] [µg/mL] | selectivity ratio at 24 h [9] | MIC [10] [µg/mL] | MBC [11] [µg/mL] | selectivity ratio at 24 h [12] | MIC [13] [µg/mL] | MBC [14] [µg/mL] | MBC [15] [µg/mL] | MIC [16] [µg/mL] | selectivity ratio at 24 h [17] | selectivity ratio at 24 h [18] | MFC [19] [µg/mL] | MIC [20] [µg/mL] | also measured
1 | CCCCCCCCCCCC[N+]12CC[N+](Cc3ccc(C[N+]45CC[N+](CCCCCCCCCCCC)(CC4)CC5)cc3)(CC1)CC2 | 1 | 1.6 | 16 | 10 | 3.1 | 3 | 2.9 | 6.3 | 1 | 1.6 | 12.5 | 3 | 1.6 | 25 | 3.1 | 0.6 | 10 | 10 | 12.5 | 12.5 | MBC [21]: 1.6 µg/mL; MIC [22]: 12.5 µg/mL; MBC [23]: 3.1 µg/mL; CC50 at 24 h [24]: 16 µg/mL; MIC [25]: 1.6 µg/mL; MBC [26]: 1.2 µg/mL; selectivity ratio at 24 h [27]: 10; EC50 [28]: 1 µg/mL; selectivity ratio at 24 h [29]: 27
2 | CCCCCCCCCCCC[N+]12CC[N+](CCCC[N+]34CC[N+](CCCCCCCCCCCC)(CC3)CC4)(CC1)CC2 | < 1 | 1.6 | 4 | 3 | 1.6 | < 2 | 6.8 | 1.6 | < 1 | 1.6 | 3.1 | 3 | 1.6 | > 100 | 3.1 | 0.6 | 3 | 3 | 6.3 | 6.3 | MBC [21]: 1.6 µg/mL; MIC [22]: 25 µg/mL; MBC [23]: 3.1 µg/mL; CC50 at 24 h [24]: 4 µg/mL; MIC [25]: 1.6 µg/mL; MBC [26]: 1.2 µg/mL; selectivity ratio at 24 h [27]: 3; EC50 [28]: > 3 µg/mL; selectivity ratio at 24 h [29]: 7
